Data: ChEMBL document CHEMBL1153732, “Lamiridosins, hepatitis C virus entry inhibitors from Lamium album” (J Nat Prod, 2009)
pIC50: −log10 of the molar value. ≈ marks a conversion by molar mass, not a printed value. Calls of active or inactive are those of the source. The rule behind the calls is not given here.

Tests used:
Hepatitis C virus [1] = assay: Antiviral activity against HCV expressing E1E2 glycoprotein with Vpr-deficient HIV vector assessed as inhibition of viral entry in human Huh7 cells at 20 ug/ml measured after 72 hrs by luciferase reporter gene assay; format: functional, organism-based; conditions: Hepacivirus hominis, Huh-7
Outline: (§1)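 HCVpp (E1E2 with HIV luciferase vector, made in 293T) was mixed at room temperature with 20 µg/mL compound and added to Huh7 cells for 6 h, then replaced by growth medium. Cells were lysed at 72 h postinfection and luciferase read as % inhibition. Samples in duplicate, experiments repeated at least three times.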

Hepatitis C virus [2] = assay: Antiviral activity against HCV expressing E1E2 glycoprotein with Vpr-deficient HIV vector assessed as inhibition of viral entry in human Huh7 cells at 20 ug/ml after 72 hrs by luciferase reporter gene assay in presence of beta-glucosidase enzyme for 0.5 hrs; format: functional, Hepacivirus hominis; conditions: Huh-7
Outline: (§2)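 Iridoid glucosides were hydrolysed with β-glucosidase for 0.5 h or 4 h before testing at 20 µg/mL. Hydrolysates were mixed at rt with HCVpp and incubated with Huh7 cells for 6 h, then the medium was changed. Luciferase was read at 72 h postinfection as % inhibition. Duplicates, ≥3 experiments.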

Hepatitis C virus [3] = assay: Antiviral activity against HCV expressing E1E2 glycoprotein with Vpr-deficient HIV vector assessed as inhibition of viral entry in human Huh7 cells at 20 ug/ml after 72 hrs by luciferase reporter gene assay in presence of beta-glucosidase enzyme for 4 hrs; format: functional, Hepacivirus hominis; conditions: Huh-7; outline: as §2
Hepatitis C virus [4] = assay: Antiviral activity against HCV expressing E1E2 glycoprotein with Vpr-deficient HIV vector assessed as inhibition of viral entry in human Huh7 cells at 20 ug/ml after 72 hrs by luciferase reporter gene assay; format: functional, Hepacivirus hominis; conditions: Huh-7, 72 h; outline: as §1
[5] = target: T1, CD81 antigen (Homo sapiens) (UniProt P60033); assay: Inhibition of human recombinant GST-tagged CD81 protein assessed as HCV E1E2 binding after 1 hr by Western blot analysis
T1 sequence (whole entry): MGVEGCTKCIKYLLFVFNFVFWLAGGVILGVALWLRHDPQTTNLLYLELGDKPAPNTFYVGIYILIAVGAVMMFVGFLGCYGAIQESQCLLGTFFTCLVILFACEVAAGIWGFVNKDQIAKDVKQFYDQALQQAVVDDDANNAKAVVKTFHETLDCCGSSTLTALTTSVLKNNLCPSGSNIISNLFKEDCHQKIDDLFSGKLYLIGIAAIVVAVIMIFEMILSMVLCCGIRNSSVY
Outline: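 Lysates of 293T cells expressing HCV E1E2 were taken 48 h post-transfection in 0.5% Triton X-100 buffer with protease inhibitor and clarified. They were rocked with 50 µg/mL compound or DMSO and 5 µg CD81-GST (large extracellular loop of human CD81) at 4 °C for 16 h. Glutathione beads were added for 1 h at 4 °C, then washed. Western blot for E2 and GST; GST alone served as control.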

Hepatitis C virus [6] = assay: Antiviral activity against HCV infected in human Huh7 cells assessed as inhibition of viral replication after 48 hrs by NS5A staining; conditions: Huh-7, 48 h
Hepatitis C virus [7] = assay: Antiviral activity against HCV expressing E1E2 glycoprotein with Vpr-deficient HIV vector assessed as inhibition of pseudoparticle entry in human Huh7 cells at 100 ug/ml preincubated for 20 mins measured after 72 hrs by luciferase reporter gene assay; format: functional, Hepacivirus hominis; conditions: Huh-7
Outline: (§3)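 HCV E1E2 or VSVG pseudoviruses were made by cotransfecting 293T cells with the envelope plasmid and pNL4-3-Luc-R-E-, then harvested at 48 h and filtered. Each pseudovirus was preincubated 20 min at rt with 100 µg/mL sample or DMSO, then put on Huh7 cells for 6 h before the medium was replaced. Luciferase was read at 72 h as % of no-drug control. Duplicates, ≥3 experiments.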

Hepatitis C virus [8] = assay: Antiviral activity against HCV expressing E1E2 glycoprotein with Vpr-deficient HIV vector assessed as inhibition of pseudoparticle entry in human Huh7 cells preincubated for 20 mins measured after 72 hrs by luciferase reporter gene assay; format: functional, organism-based, Hepacivirus hominis; conditions: Huh-7
Outline: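 HCV E1E2/HIV-luciferase pseudovirus was preincubated 20 min at rt with a range of concentrations in µg/mL and incubated with Huh7 cells (8 × 10^4 per well, seeded the day before) for 6 h, then the medium was replaced. Luciferase was measured at 72 h and expressed as % of no-drug control. IC50 came from the concentration-response. Duplicates, ≥3 repeats.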

[9] = Cytotoxicity against human HepG2(2.2.15) cells at 50 ug/ml; format: cell-based
[10] = test system: Vesicular stomatitis virus; assay: Antiviral activity against VSV with Vpr-deficient HIV vector assessed as inhibition of VSVG pseudo-particle entry in human Huh7 cells at 100 ug/ml preincubated for 20 mins measured after 72 hrs by luciferase reporter gene assay; format: functional, organism-based; conditions: Huh-7; outline: as §3

For `COC(=O)C1=CO[C@@H](O[C@@H]2O[C@H](CO)[C@@H](O)[C@H](O)[C@H]2O)[C@@H]2C(CO)=CC[C@H]12` [GENIPOSIDE], the Activity (Hepatitis C virus [1]) was “inactive”, the inhibition at 20 µg/mL (Hepatitis C virus [2]) was 9.8% and the inhibition at 20 µg/mL (Hepatitis C virus [3]) was 17.1%. It also gave an inhibition at 20 µg/mL (Hepatitis C virus [4]) of 1.1%.
In the case of `COC(=O)C1=CO[C@@H](O)[C@@H]2C(CO)=CC[C@H]12` [GENIPIN], the Activity [5] was “inactive”, the IC50 (Hepatitis C virus [6]) was 20 µg/mL (≈ 88.4 µM) and the inhibition at 20 µg/mL (Hepatitis C virus [4]) was 73.2%.
With `O=C(OCC1=C[C@@H](O)[C@@H]2C=CO[C@@H](O[C@@H]3O[C@H](CO)[C@@H](O)[C@H](O)[C@H]3O)[C@H]12)c1ccc(O)cc1` [AGNUSIDE] the Activity (Hepatitis C virus [1]) was “inactive”, the inhibition at 20 µg/mL (Hepatitis C virus [2]) was 12.9% and the inhibition at 20 µg/mL (Hepatitis C virus [3]) was 20.3%.
For `COC(=O)C1=CO[C@@H](O[C@@H]2O[C@H](CO)[C@@H](O)[C@H](O)[C@H]2O)[C@H]2[C@@H]1C(=O)C[C@@H]2C` [VERBENALIN], the Activity (Hepatitis C virus [1]) was “inactive”, the inhibition at 20 µg/mL (Hepatitis C virus [2]) was 21.9% and the inhibition at 20 µg/mL (Hepatitis C virus [3]) was 43.4%.
In the case of `COc1cc(C(=O)O[C@H]2[C@@H]3C=CO[C@@H](O[C@@H]4O[C@H](CO)[C@@H](O)[C@H](O)[C@H]4O)[C@@H]3[C@@]3(CO)O[C@@H]23)ccc1O` [PICROSIDE II], the Activity (Hepatitis C virus [1]) was “inactive”, the inhibition at 20 µg/mL (Hepatitis C virus [2]) was 31.6% and the inhibition at 20 µg/mL (Hepatitis C virus [3]) was 59.4%.
With `COC(=O)C1=CO[C@@H](O[C@@H]2O[C@H](CO)[C@@H](O)[C@H](O)[C@H]2O)[C@H]2[C@@H]1[C@H](O)C[C@]2(C)O` [SHANZHISIDE METHYL ESTER] the Activity [5] was “inactive”, the Activity (Hepatitis C virus [1]) was “inactive” and the IC50 (Hepatitis C virus [6]) was 18 µg/mL (≈ 44.3 µM). For the same compound, the inhibition at 20 µg/mL (Hepatitis C virus [2]) was 49%, the inhibition at 20 µg/mL (Hepatitis C virus [3]) was 61.2% and the inhibition at 20 µg/mL (Hepatitis C virus [4]) was -13.1%.
In the case of `C[C@]1(OC(=O)/C=C/c2ccccc2)C[C@@H](O)[C@]2(O)C=CO[C@@H](O[C@@H]3O[C@H](CO)[C@@H](O)[C@H](O)[C@H]3O)[C@@H]21` [HARPAGOSIDE], the Activity (Hepatitis C virus [1]) was “inactive”, the inhibition at 20 µg/mL (Hepatitis C virus [2]) was -41.7% and the inhibition at 20 µg/mL (Hepatitis C virus [3]) was 17.1%. The inhibition at 20 µg/mL (Hepatitis C virus [4]) was 2.1%.
For `COC(=O)C1=CO[C@@H](O[C@@H]2O[C@H](CO)[C@@H](O)[C@H](O)[C@H]2O)[C@@H]2[C@H](C)[C@@H](O)C[C@H]12`, the Activity (Hepatitis C virus [1]) was “inactive”, the inhibition at 20 µg/mL (Hepatitis C virus [2]) was -12.7% and the inhibition at 20 µg/mL (Hepatitis C virus [3]) was 0.4%.
With `OCC1=C[C@@H](O)[C@@H]2C=CO[C@@H](O[C@@H]3O[C@H](CO)[C@@H](O)[C@H](O)[C@H]3O)[C@H]12` the Activity (Hepatitis C virus [1]) was “inactive”.
With `COC(=O)C1=COC(O)[C@H]2[C@@H]1[C@H](O)[C@H](O)C2(C)O` (mixture of isomers) the Activity [5] was “inactive”, the Activity (Hepatitis C virus [1]) was “inactive” and the IC50 (Hepatitis C virus [6]) was 15 µg/mL. For the same compound, the inhibition at 100 µg/mL (Hepatitis C virus [7]) was 50%, the pIC50 (Hepatitis C virus [8]) was 5.64 and the Activity [9] was “Non-toxic”. For the same compound, the Activity [10] was “inactive”.
For `COC(=O)C1=CO[C@@H](O[C@@H]2O[C@H](CO)[C@@H](O)[C@H](O)[C@H]2O)[C@H]2[C@@H]1[C@H](O)[C@H](O)[C@]2(C)O`, the Activity (Hepatitis C virus [1]) was “inactive” and the Activity (Hepatitis C virus [7]; Hepacivirus hominis) was “inactive”.
In the case of `COC(=O)C1=CO[C@@H](O[C@@H]2O[C@H](CO)[C@@H](O)[C@H](O)[C@H]2O)[C@H]2[C@@H]1C=C[C@@]2(O)CO` [GARDENOSIDE], the Activity (Hepatitis C virus [1]) was “inactive”, the inhibition at 20 µg/mL (Hepatitis C virus [2]) was -3.4% and the inhibition at 20 µg/mL (Hepatitis C virus [3]) was 21.1%.
With `C[C@@H]1[C@H]2[C@H](O[C@@H]3O[C@H](CO)[C@@H](O)[C@H](O)[C@H]3O)OC=C(C(=O)O)[C@H]2C[C@@H]1O` [LOGANIC ACID] the Activity [5] was “inactive”, the Activity (Hepatitis C virus [1]) was “inactive” and the IC50 (Hepatitis C virus [6]) was 11 µg/mL (≈ 29.2 µM). It also gave an inhibition at 20 µg/mL (Hepatitis C virus [2]) of 39.4% and an inhibition at 20 µg/mL (Hepatitis C virus [3]) of 52.5%.
For `COC(=O)C1=CO[C@@H](O[C@@H]2O[C@H](CO)[C@@H](O)[C@H](O)[C@H]2O)[C@@H]2[C@@H](C)[C@@H](O)C[C@H]12` [LOGANIN], the Activity [5] was “inactive”, the Activity (Hepatitis C virus [1]) was “inactive” and the IC50 (Hepatitis C virus [6]) was 16 µg/mL (≈ 41 µM). For the same compound, the inhibition at 20 µg/mL (Hepatitis C virus [2]) was 24.8% and the inhibition at 20 µg/mL (Hepatitis C virus [3]) was 41.4%.
For `C[C@H]1[C@H]2[C@H](O[C@@H]3O[C@H](CO)[C@@H](O)[C@H](O)[C@H]3O)OC=C(C(=O)O)[C@H]2C[C@@H]1O`, the Activity (Hepatitis C virus [1]) was “inactive”, the inhibition at 20 µg/mL (Hepatitis C virus [2]) was -21.6% and the inhibition at 20 µg/mL (Hepatitis C virus [3]) was 5.3%.
For `O=C(/C=C/c1ccc(O)cc1)OCC1=C[C@@H](O)[C@@H]2C=CO[C@@H](O[C@@H]3O[C@H](CO)[C@@H](O)[C@H](O)[C@H]3O)[C@H]12` [EUROSTOSIDE], the Activity [5] was “inactive”, the Activity (Hepatitis C virus [1]) was “inactive” and the IC50 (Hepatitis C virus [6]) was 20 µg/mL (≈ 40.6 µM). For the same compound, the inhibition at 20 µg/mL (Hepatitis C virus [2]) was 46.6% and the inhibition at 20 µg/mL (Hepatitis C virus [3]) was 56.6%.
